Tests used:
Assay type in all cases: cell-based
[1] = molecular target: T1, Nuclear receptor ROR-alpha (Homo sapiens, UniProt P35398); experiment: Inverse agonist activity at human ROR-alpha1 transfected in HEK293 cells after 16 hrs by luciferase reporter gene assay
T1 sequence (P35398 whole entry): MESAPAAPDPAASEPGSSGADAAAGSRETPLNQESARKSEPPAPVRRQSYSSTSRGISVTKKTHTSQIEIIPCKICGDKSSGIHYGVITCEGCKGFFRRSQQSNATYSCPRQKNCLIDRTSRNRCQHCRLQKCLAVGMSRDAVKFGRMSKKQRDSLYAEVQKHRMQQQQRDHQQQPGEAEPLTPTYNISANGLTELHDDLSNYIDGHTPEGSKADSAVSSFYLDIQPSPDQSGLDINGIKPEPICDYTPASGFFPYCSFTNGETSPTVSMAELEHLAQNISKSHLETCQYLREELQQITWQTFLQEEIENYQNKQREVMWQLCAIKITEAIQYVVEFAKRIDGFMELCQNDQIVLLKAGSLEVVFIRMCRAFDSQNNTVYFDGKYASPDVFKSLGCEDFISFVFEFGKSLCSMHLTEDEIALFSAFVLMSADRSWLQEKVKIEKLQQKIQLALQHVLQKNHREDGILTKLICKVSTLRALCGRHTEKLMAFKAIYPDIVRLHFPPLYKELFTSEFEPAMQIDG

[2] = molecular target: T2, Nuclear receptor ROR-beta (Homo sapiens, UniProt Q92753); experiment: Inverse agonist activity at human ROR-beta1 transfected in HEK293 cells after 16 hrs by luciferase reporter gene assay
T2 sequence (Q92753 whole entry): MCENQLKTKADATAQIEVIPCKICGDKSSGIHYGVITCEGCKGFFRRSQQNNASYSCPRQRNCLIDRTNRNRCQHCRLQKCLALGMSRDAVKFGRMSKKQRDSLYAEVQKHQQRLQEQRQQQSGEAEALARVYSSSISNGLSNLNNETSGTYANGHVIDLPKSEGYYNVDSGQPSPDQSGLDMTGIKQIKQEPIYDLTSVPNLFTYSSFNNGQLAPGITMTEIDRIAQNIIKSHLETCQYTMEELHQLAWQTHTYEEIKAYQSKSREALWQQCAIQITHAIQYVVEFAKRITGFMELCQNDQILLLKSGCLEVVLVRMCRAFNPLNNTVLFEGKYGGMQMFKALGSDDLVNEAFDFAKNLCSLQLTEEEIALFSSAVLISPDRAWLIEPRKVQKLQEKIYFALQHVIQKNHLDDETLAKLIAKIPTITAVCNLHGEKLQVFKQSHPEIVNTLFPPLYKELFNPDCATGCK

[3] = molecular target: T3, Nuclear receptor ROR-gamma (Homo sapiens, UniProt P51449); experiment: Inverse agonist activity at human ROR-gamma1 transfected in HEK293 cells after 16 hrs by luciferase reporter gene assay
T3 sequence (P51449 whole entry): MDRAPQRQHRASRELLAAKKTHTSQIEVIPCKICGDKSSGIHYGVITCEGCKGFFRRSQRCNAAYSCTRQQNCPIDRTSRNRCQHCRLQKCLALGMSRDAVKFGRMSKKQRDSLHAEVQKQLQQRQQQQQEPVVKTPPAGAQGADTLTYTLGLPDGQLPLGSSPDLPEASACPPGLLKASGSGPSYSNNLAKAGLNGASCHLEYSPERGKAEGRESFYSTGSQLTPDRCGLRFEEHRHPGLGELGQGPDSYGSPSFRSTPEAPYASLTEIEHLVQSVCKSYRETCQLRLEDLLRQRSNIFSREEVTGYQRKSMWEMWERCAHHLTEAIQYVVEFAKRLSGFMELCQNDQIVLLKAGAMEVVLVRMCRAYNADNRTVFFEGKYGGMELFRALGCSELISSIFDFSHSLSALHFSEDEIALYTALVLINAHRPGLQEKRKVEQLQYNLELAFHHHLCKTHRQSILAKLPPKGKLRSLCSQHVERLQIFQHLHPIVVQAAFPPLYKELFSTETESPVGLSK

[4] = molecular target: T4, Nuclear receptor ROR-beta (Homo sapiens) (UniProt Q92753); experiment: Inverse agonist activity at human ROR-beta1 transfected in HEK293 cells at 10 uM after 16 hrs by luciferase reporter gene assay relative to control
T4 sequence (whole entry): T2 sequence (Q92753 whole entry)
Summary of the method: (§1)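 HEK293 cells grown in DMEM with 5% FBS plus penicillin/streptomycin, 37 °C, 5% CO2, seeded at 20% confluence 24 h before transfection. Calcium phosphate cotransfection per well: 150 ng receptor expression plasmid, 500 ng luciferase reporter, 10 ng β-galactosidase vector. After 8 h, compound at 10 µM or DMSO for 16 h. Luciferase normalized to β-galactosidase, inhibition expressed as percent of control, transfections in triplicate.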

[5] = molecular target: T5, Nuclear receptor ROR-gamma (Homo sapiens) (UniProt P51449); experiment: Inverse agonist activity at human ROR-gamma1 transfected in HEK293 cells at 10 uM after 16 hrs by luciferase reporter gene assay relative to control; summary of the method: as §1
T5 sequence (whole entry): T3 sequence (P51449 whole entry)

| IC50 [1] [µM] | IC50 [2] [µM] | IC50 [3] [µM] | inhibition [4] [%] | inhibition [5] [%] | Compound |
| --- | --- | --- | --- | --- | --- |
| 7.2 | 5.7 | 4.7 |  |  | CCCCn1c(=O)c2ccccc2c2cc(C(O)(C(F)(F)F)C(F)(F)F)ccc21 |
|  |  |  | 29 | 37 | CCCCn1c(=O)c2ccccc2c2cc(CC)ccc21 |
|  |  |  | 40 |  | C[Si]1(C)c2ccccc2-c2cc(C(O)(C(F)(F)F)C(F)(F)F)ccc21 |
|  |  |  | < 5 | < 5 | CCCC[Si]1(CCCC)c2ccccc2-c2cc(C(C)=O)ccc21 |
|  |  |  | < 5 | 18 | CCCC[Si]1(CCCC)c2ccccc2-c2cc(CC)ccc21 |
|  |  |  | < 5 | < 5 | CCCC[Si]1(CCCC)c2ccccc2-c2cc(C(C)O)ccc21 (stereo unspecified) |
|  |  |  | < 5 | 13 | CCCC[Si]1(CCCC)c2ccccc2-c2ccccc21 |
|  |  | 4.2 | 28 |  | CC[Si]1(CC)c2ccccc2-c2cc(C(O)(C(F)(F)F)C(F)(F)F)ccc21 |

— ChEMBL document CHEMBL3585299, “Design and synthesis of novel ROR inverse agonists with a dibenzosilole scaffold as a hydrophobic core structure” (Bioorg Med Chem, 2015)
